Assay results taken from ChEMBL document CHEMBL3232844, “Synthesis and structure activity relationships of schweinfurthin indoles” (2014).

What was measured:
Format in all cases: functional
HOP-62 = experiment: Cytotoxicity against human HOP62 cells; details: for CC50: read-out: pLC50 (the source's name) (converted); for TGI: read-out: pTGI (converted)
In short: (§1)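 Tested in a 60-cell-line human tumor panel screen; the read-out is growth inhibition, reported as GI50 for each cell line.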

[1] = Cytotoxicity against human Hs578T cells; details: Hs-578T; for TGI: read-out: pTGI (converted); in short: as §1
[2] = Cytotoxicity against human HCT15 cells; details: for GI50: HCT-15; for CC50: HCT-15, read-out: pLC50 (the source's name) (converted); for TGI: HCT-15, read-out: pTGI (converted); in short: as §1
[3] = Cytotoxicity against human OVCAR4 cells; details: for GI50: OVCAR-4; for CC50: OVCAR-4, read-out: pLC50 (the source's name) (converted); for TGI: OVCAR-4, read-out: pTGI (converted); in short: as §1
HCT-116 = experiment: Cytotoxicity against human HCT116 cells; details: for CC50: read-out: pLC50 (the source's name) (converted); for TGI: read-out: pTGI (converted); in short: as §1
HOP-92 = experiment: Cytotoxicity against human HOP92 cells; details: for CC50: read-out: pLC50 (the source's name) (converted); for TGI: read-out: pTGI (converted); in short: as §1
TK-10 = experiment: Cytotoxicity against human TK10 cells; details: for TGI: read-out: pTGI (converted)
In short: (§2)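 Cell line run as part of the 60-cell-line screening panel; growth inhibition was reported as a GI50 for each line.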

Malme-3M = experiment: Cytotoxicity against human MALME-3M cells; details: for CC50: read-out: pLC50 (the source's name) (converted); for TGI: read-out: pTGI (converted); in short: as §1
IGROV-1 = experiment: Cytotoxicity against human IGROV1 cells; details: for CC50: read-out: pLC50 (the source's name) (converted); for TGI: read-out: pTGI (converted); in short: as §1
SK-MEL-28 = experiment: Cytotoxicity against human SK-MEL-28 cells; details: for CC50: read-out: pLC50 (the source's name) (converted); for TGI: read-out: pTGI (converted); in short: as §1
LOX IMVI = experiment: Cytotoxicity against human LOXIMVI cells; details: for CC50: read-out: pLC50 (the source's name) (converted); for TGI: read-out: pTGI (converted); in short: as §1
CAKI-1 = experiment: Cytotoxicity against human Caki1 cells; details: for TGI: read-out: pTGI (converted); in short: as §1
SW-620 = experiment: Cytotoxicity against human SW620 cells; details: for CC50: read-out: pLC50 (the source's name) (converted); for TGI: read-out: pTGI (converted); in short: as §2
RPMI-8226 = experiment: Cytotoxicity against human RPMI8226 cells; details: for CC50: read-out: pLC50 (the source's name) (converted); for TGI: read-out: pTGI (converted); in short: as §1
COLO 205 = experiment: Cytotoxicity against human COLO205 cells; details: for CC50: read-out: pLC50 (the source's name) (converted); for TGI: read-out: pTGI (converted); in short: as §1
A549 = experiment: Cytotoxicity against human A549 cells; details: for CC50: read-out: pLC50 (the source's name) (converted); for TGI: read-out: pTGI (converted); in short: as §1
NCI-H522 = experiment: Cytotoxicity against human NCI-H522 cells; details: for CC50: read-out: pLC50 (the source's name) (converted); for TGI: read-out: pTGI (converted); in short: as §1

## COc1cc(/C=C/c2cc(O)c3cc(CC=C(C)C)[nH]c3c2)cc2c1O[C@]1(C)CC[C@@H](O)C(C)(C)[C@H]1C2
HOP-62
  GI50: 0.832 µM
  CC50: > 100 µM
  TGI: 46.8 µM
[1]
  GI50: 0.309 µM
  LC50: > 100 µM
  TGI: > 100 µM
[2]
  GI50: 1.45 µM
  CC50: > 100 µM
  TGI: 17.4 µM
[3]
  GI50: 28.8 µM
  CC50: > 100 µM
  TGI: > 100 µM
HCT-116
  GI50: 2.34 µM
  CC50: > 100 µM
  TGI: > 100 µM
HOP-92
  GI50: 1.38 µM
  CC50: > 100 µM
  TGI: 42.7 µM
TK-10
  GI50: 19.1 µM
  LC50: > 100 µM
  TGI: > 100 µM
Malme-3M
  GI50: 4.9 µM
  CC50: > 100 µM
  TGI: > 100 µM
IGROV-1
  GI50: 5.01 µM
  CC50: > 100 µM
  TGI: > 100 µM
SK-MEL-28
  GI50: 4.68 µM
  CC50: 91.2 µM
  TGI: 50.1 µM
LOX IMVI
  GI50: 2.82 µM
  CC50: > 100 µM
  TGI: 75.9 µM
CAKI-1
  GI50: 4.07 µM
  LC50: > 100 µM
  TGI: 93.3 µM
SW-620
  GI50: 2.04 µM
  CC50: 39.8 µM
  TGI: 8.32 µM
RPMI-8226
  GI50: 0.282 µM
  CC50: > 100 µM
  TGI: 32.4 µM
COLO 205
  GI50: 2.75 µM
  CC50: 22.4 µM
  TGI: 8.32 µM
A549
  GI50: 6.31 µM
  CC50: > 100 µM
  TGI: > 100 µM
NCI-H522
  GI50: 4.9 µM
  CC50: > 100 µM
  TGI: 43.7 µM

## COc1cc(/C=C/c2cc(OC)c3c(CC=C(C)C)c[nH]c3c2)cc2c1O[C@]1(C)CC[C@@H](O)C(C)(C)[C@H]1C2
HOP-62
  GI50: 0.0871 µM
  CC50: 2.34 µM
  TGI: 0.479 µM
[1]
  GI50: 0.0537 µM
  LC50: > 100 µM
  TGI: 0.692 µM
[2]
  GI50: 0.174 µM
  CC50: 6.17 µM
  TGI: 1.35 µM
[3]
  GI50: 2.45 µM
  CC50: > 100 µM
  TGI: 33.1 µM
HCT-116
  GI50: 0.417 µM
  CC50: 57.5 µM
  TGI: 12.6 µM
HOP-92
  GI50: 0.178 µM
  CC50: 93.3 µM
  TGI: 5.62 µM
TK-10
  GI50: 2.75 µM
  LC50: 66.1 µM
  TGI: 17.4 µM
Malme-3M
  GI50: 2 µM
  CC50: 91.2 µM
  TGI: 8.71 µM
IGROV-1
  GI50: 1.66 µM
  CC50: > 100 µM
  TGI: 41.7 µM
SK-MEL-28
  GI50: 0.347 µM
  CC50: 15.8 µM
  TGI: 2.24 µM
LOX IMVI
  GI50: 0.295 µM
  CC50: 4.47 µM
  TGI: 1.29 µM
CAKI-1
  GI50: 0.347 µM
  LC50: 53.7 µM
  TGI: 2.19 µM
SW-620
  GI50: 0.288 µM
  CC50: 4.07 µM
  TGI: 1.12 µM
RPMI-8226
  GI50: 0.0776 µM
  TGI: 0.355 µM
COLO 205
  GI50: 0.219 µM
  CC50: 1.55 µM
  TGI: 0.479 µM
A549
  GI50: 0.525 µM
  CC50: 50.1 µM
  TGI: 12.9 µM
NCI-H522
  GI50: 0.646 µM
  CC50: 5.25 µM
  TGI: 2 µM

## COc1cc(/C=C/c2cc(O)c3c(c2)C[C@@H]2C(C)(C)[C@H](O)CC[C@@]2(C)O3)cc2[nH]cc(CC=C(C)C)c12
HOP-62
  GI50: 0.0501 µM
  CC50: 40.7 µM
  TGI: 1.7 µM
[1]
  GI50: 0.01 µM
  LC50: > 100 µM
  TGI: 0.977 µM
[2]
  GI50: 0.209 µM
  CC50: 36.3 µM
  TGI: 4.9 µM
[3]
  GI50: 10.7 µM
  CC50: 77.6 µM
  TGI: 47.9 µM
HCT-116
  GI50: 0.339 µM
  CC50: 64.6 µM
  TGI: 36.3 µM
HOP-92
  GI50: 1.15 µM
  CC50: 81.3 µM
  TGI: 22.9 µM
TK-10
  GI50: 8.32 µM
  LC50: 69.2 µM
  TGI: 40.7 µM
Malme-3M
  GI50: 5.37 µM
  CC50: > 100 µM
  TGI: 31.6 µM
IGROV-1
  GI50: 5.01 µM
  CC50: 89.1 µM
  TGI: 45.7 µM
SK-MEL-28
  GI50: 0.676 µM
  CC50: 46.8 µM
  TGI: 10.7 µM
LOX IMVI
  GI50: 0.282 µM
  CC50: 30.9 µM
  TGI: 6.61 µM
CAKI-1
  GI50: 0.245 µM
  LC50: 79.4 µM
  TGI: 17 µM
SW-620
  GI50: 0.302 µM
  CC50: 21.4 µM
  TGI: 4.27 µM
RPMI-8226
  GI50: 0.0112 µM
  CC50: > 100 µM
  TGI: 0.417 µM
COLO 205
  GI50: 4.17 µM
  CC50: 21.4 µM
  TGI: 9.33 µM
A549
  GI50: 2.4 µM
  CC50: 67.6 µM
  TGI: 38.9 µM
NCI-H522
  GI50: 1.66 µM
  CC50: 20.9 µM
  TGI: 7.24 µM
